# Tests used:
# [1] = target: T1, 15F3 of Fn (Rattus norvegicus, UniProt P04937); assay: Stopped-flow binding kinetics with 15F3; settings: 25 °C
# T1 sequence (P04937 2193-2286 limits assumed): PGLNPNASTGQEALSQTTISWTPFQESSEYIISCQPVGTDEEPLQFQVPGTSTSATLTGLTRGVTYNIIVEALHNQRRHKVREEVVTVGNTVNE
# How it was run: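 Rat Fn 15th type III module (1 μM) in PBS was rapidly mixed with test peptide (25–400 μM, at least 25-fold excess for pseudo-first-order conditions). Trp emission above 320 nm (295 nm excitation, 320 nm cut-off filter) was recorded at 25 °C, 1000 points per trace. Averaged traces were fitted single-exponentially for kobs; kobs versus peptide concentration gave kon and koff. Three experiments were averaged.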
# [2] = target: T1, 15F3 of Fn; assay: Intrinsic Trp fluorescence quenching titration of 15F3; format: binding
# How it was run: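 Titration of the rat Fn 15th type III module (1 μM) with varied test peptide concentrations; intrinsic Trp emission spectra recorded after 5 min. Intensity at 350 nm was fitted to derive KD. Data were corrected for dilution and inner-filter effect.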
substance,measurement,setting,value
LIPAD,binding kinetics to 15F3,[1],slow binding kinetics
same,affinity for 15F3,[2],moderate affinity

# Reference: paper PMC2804977 (Biochemical and biophysical research communications, 2009)
